Measured values from ChEMBL document CHEMBL3588757, “Structure-based design, synthesis and biological testing of piperazine-linked bis-epipodophyllotoxin etoposide analogs” (Bioorg Med Chem, 2015).

How the values were obtained:
Type in all cases: functional
RPMI-8226 = experiment: Cytotoxicity against human RPMI8226 cells assessed as cell growth at 0.5 uM by SRB assay; conditions: read-out: Activity
KM12 = experiment: Cytotoxicity against human KM12 cells assessed as cell growth at 0.5 uM by SRB assay; conditions: read-out: Activity
SR [1] = experiment: Cytotoxicity against human SR cells assessed as cell growth at 0.05 uM by SRB assay; conditions: read-out: Activity
MOLT-4 = experiment: Cytotoxicity against human MOLT4 cells assessed as cell growth at 50 uM by SRB assay; conditions: read-out: Activity
[2] = Cytotoxicity against human NCI-ADR-RES cells assessed as cell growth at 5 uM by SRB assay; conditions: read-out: Activity
SNB-19 [3] = experiment: Cytotoxicity against human SNB19 cells by SRB assay
How it was run: (§1)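 NCI-60 panel screen; 5-dose testing giving GI50 per cell line, plus a single 10 µM one-dose test. Method details not given beyond the NCI screen.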

UACC-257 = experiment: Cytotoxicity against human UACC257 cells assessed as cell growth at 0.05 uM by SRB assay; conditions: read-out: Activity
SW-620 = experiment: Cytotoxicity against human SW620 cells assessed as cell growth at 5 uM by SRB assay; conditions: read-out: Activity
SNB-19 [4] = experiment: Cytotoxicity against human SNB19 cells assessed as cell growth at 50 uM by SRB assay; conditions: read-out: Activity
HCT-15 [5] = experiment: Cytotoxicity against human HCT15 cells assessed as cell growth at 0.5 uM by SRB assay; conditions: read-out: Activity
How it was run: (§2)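 Measured in the NCI-60 human tumour cell line panel using five-dose testing. Growth was recorded at each dose for each cell line, and a GI50 was derived for each line.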

SK-MEL-5 = experiment: Cytotoxicity against human SK-MEL-5 cells assessed as cell growth at 0.5 uM by SRB assay; conditions: read-out: Activity
NCI-H23 = experiment: Cytotoxicity against human NCI-H23 cells by SRB assay; how it was run: as §1
SR [6] = experiment: Cytotoxicity against human SR cells assessed as cell growth at 5 uM by SRB assay; conditions: read-out: Activity
TK-10 [7] = experiment: Cytotoxicity against human TK10 cells assessed as cell growth at 0.005 uM by SRB assay; conditions: read-out: Activity
CAKI-1 [8] = experiment: Cytotoxicity against human Caki1 cells assessed as cell growth at 0.5 uM by SRB assay; conditions: read-out: Activity
TK-10 [9] = experiment: Cytotoxicity against human TK10 cells assessed as cell growth at 50 uM by SRB assay; conditions: read-out: Activity
OVCAR-8 [10] = experiment: Cytotoxicity against human OVCAR8 cells assessed as cell growth at 0.005 uM by SRB assay; conditions: read-out: Activity
IGROV-1 [11] = experiment: Cytotoxicity against human IGROV1 cells assessed as cell growth at 0.005 uM by SRB assay; conditions: read-out: Activity; how it was run: as §2
SK-OV-3 = experiment: Cytotoxicity against human SKOV3 cells assessed as cell growth at 0.5 uM by SRB assay; conditions: read-out: Activity
TK-10 [12] = experiment: Cytotoxicity against human TK10 cells assessed as cell growth at 5 uM by SRB assay; conditions: read-out: Activity
DU-145 = experiment: Cytotoxicity against human DU145 cells assessed as cell growth at 0.005 uM by SRB assay; conditions: read-out: Activity
RXF 393 = experiment: Cytotoxicity against human RXF393 cells assessed as cell growth at 5 uM by SRB assay; conditions: read-out: Activity
HCT-15 [13] = experiment: Cytotoxicity against human HCT15 cells assessed as cell growth at 5 uM by SRB assay; conditions: read-out: Activity; how it was run: as §2
OVCAR-3 = experiment: Cytotoxicity against human OVCAR3 cells assessed as cell growth at 50 uM by SRB assay; conditions: read-out: Activity
LOX IMVI = experiment: Cytotoxicity against human LOXIMVI cells assessed as cell growth at 50 uM by SRB assay; conditions: read-out: Activity
HOP-62 [14] = experiment: Cytotoxicity against human HOP62 cells assessed as cell growth at 5 uM by SRB assay; conditions: read-out: Activity; how it was run: as §2
HOP-62 [15] = experiment: Cytotoxicity against human HOP62 cells assessed as cell growth at 0.05 uM by SRB assay; conditions: read-out: Activity; how it was run: as §2
786-0 = experiment: Cytotoxicity against human 786-0 cells assessed as cell growth at 0.5 uM by SRB assay; conditions: read-out: Activity
[16] = Cytotoxicity against human NCI-ADR-RES cells by SRB assay; how it was run: as §1
CAKI-1 [17] = experiment: Cytotoxicity against human Caki1 cells assessed as cell growth at 50 uM by SRB assay; conditions: read-out: Activity
T47D = experiment: Cytotoxicity against human T47D cells assessed as cell growth at 0.5 uM by SRB assay; conditions: read-out: Activity
OVCAR-8 [18] = experiment: Cytotoxicity against human OVCAR8 cells assessed as cell growth at 0.5 uM by SRB assay; conditions: read-out: Activity
NCI-H460 [19] = experiment: Cytotoxicity against human NCI-H460 cells assessed as cell growth at 0.05 uM by SRB assay; conditions: read-out: Activity
U-251 [20] = experiment: Cytotoxicity against human U251 cells assessed as cell growth at 5 uM by SRB assay; conditions: read-out: Activity
[21] = Cytotoxicity against human NCI-ADR-RES cells assessed as cell growth at 0.005 uM by SRB assay; conditions: read-out: Activity
CCRF-CEM [22] = experiment: Cytotoxicity against human CCRF-CEM cells assessed as cell growth at 0.05 uM by SRB assay; conditions: read-out: Activity
SF-539 = experiment: Cytotoxicity against human SF539 cells assessed as cell growth at 0.05 uM by SRB assay; conditions: read-out: Activity
PC-3 = experiment: Cytotoxicity against human PC3 cells by SRB assay; how it was run: as §1
COLO 205 = experiment: Cytotoxicity against human COLO205 cells assessed as cell growth at 0.5 uM by SRB assay; conditions: read-out: Activity
SF-268 = experiment: Cytotoxicity against human SF268 cells assessed as cell growth at 0.005 uM by SRB assay; conditions: read-out: Activity
SN12C = experiment: Cytotoxicity against human SN12C cells assessed as cell growth at 0.005 uM by SRB assay; conditions: read-out: Activity
NCI-H460 [23] = experiment: Cytotoxicity against human NCI-H460 cells assessed as cell growth at 0.5 uM by SRB assay; conditions: read-out: Activity
CCRF-CEM [24] = experiment: Cytotoxicity against human CCRF-CEM cells by SRB assay
U-251 [25] = experiment: Cytotoxicity against human U251 cells assessed as cell growth at 0.5 uM by SRB assay; conditions: read-out: Activity
IGROV-1 [26] = experiment: Cytotoxicity against human IGROV1 cells assessed as cell growth at 0.5 uM by SRB assay; conditions: read-out: Activity; how it was run: as §2
SK-MEL-2 = experiment: Cytotoxicity against human SK-MEL-2 cells assessed as cell growth at 50 uM by SRB assay; conditions: read-out: Activity
[27] = read-out: LC50 (the source's name)
[28] = read-out: pLC50 (the source's name) (converted)

COc1cc([C@@H]2c3cc4c(cc3[C@@H](NC(=O)CN3CCN(CCCCCCN5CCN(CC(=O)N[C@@H]6c7cc8c(cc7[C@@H](c7cc(OC)c(O)c(OC)c7)[C@H]7C(=O)OC[C@@H]76)OCO8)CC5)CC3)[C@H]3COC(=O)[C@H]23)OCO4)cc(OC)c1O
growth at 0.5 µM (RPMI-8226): 67% | growth at 0.5 µM (KM12): 81% | growth at 0.05 µM (SR [1]): 64% | growth at 50 µM (MOLT-4): 5% | growth at 5 µM [2]: 107% | GI50 (SNB-19 [3]; read-out: GI50): 1.03 µM | CC50 (SNB-19 [3]; [27]): > 50 µM | TGI (SNB-19 [3]; read-out: TGI): > 50 µM | GI50 (SNB-19 [3]; read-out: pGI50 (converted)): 1.02 µM | CC50 (SNB-19 [3]; [28]): > 50.1 µM | TGI (SNB-19 [3]; read-out: pTGI (converted)): > 50.1 µM | growth at 0.05 µM (UACC-257): 113% | growth at 5 µM (SW-620): 37% | growth at 50 µM (SNB-19 [4]): 11% | growth at 0.5 µM (HCT-15 [5]): 90% | growth at 0.5 µM (SK-MEL-5): 85% | GI50 (NCI-H23; read-out: GI50): 3.82 µM | CC50 (NCI-H23; [27]): > 50 µM | TGI (NCI-H23; read-out: TGI): 38.6 µM | GI50 (NCI-H23; read-out: pGI50 (converted)): 3.8 µM | CC50 (NCI-H23; [28]): > 50.1 µM | TGI (NCI-H23; read-out: pTGI (converted)): 38.9 µM | growth at 5 µM (SR [6]): 6% | growth at 0.005 µM (TK-10 [7]): 101% | growth at 0.5 µM (CAKI-1 [8]): 88% | growth at 50 µM (TK-10 [9]): 63% | growth at 0.005 µM (OVCAR-8 [10]): 110% | growth at 0.005 µM (IGROV-1 [11]): 111% | growth at 0.5 µM (SK-OV-3): 97% | growth at 5 µM (TK-10 [12]): 85% | growth at 0.005 µM (DU-145): 102% | growth at 5 µM (RXF 393): 66% | growth at 5 µM (HCT-15 [13]): 82% | growth at 50 µM (OVCAR-3): 11% | growth at 50 µM (LOX IMVI): -8% | growth at 5 µM (HOP-62 [14]): 42% | growth at 0.05 µM (HOP-62 [15]): 96% | growth at 0.5 µM (786-0): 82% | GI50 ([16]; read-out: GI50): > 50 µM | CC50 [16, 27]: > 50 µM | TGI ([16]; read-out: TGI): > 50 µM | GI50 ([16]; read-out: pGI50 (converted)): > 50.1 µM | CC50 [16, 28]: > 50.1 µM | TGI ([16]; read-out: pTGI): > 50.1 µM | growth at 50 µM (CAKI-1 [17]): 57% | growth at 0.5 µM (T47D): 79% | growth at 0.5 µM (OVCAR-8 [18]): 111% | growth at 0.05 µM (NCI-H460 [19]): 89% | growth at 5 µM (U-251 [20]): 23% | growth at 0.005 µM [21]: 104% | growth at 0.05 µM (CCRF-CEM [22]): 95% | growth at 0.05 µM (SF-539): 96% | GI50 (PC-3; read-out: GI50): 6.87 µM | CC50 (PC-3; [27]): > 50 µM | TGI (PC-3; read-out: TGI): > 50 µM | GI50 (PC-3; read-out: pGI50 (converted)): 6.92 µM | CC50 (PC-3; [28]): > 50.1 µM | TGI (PC-3; read-out: pTGI (converted)): > 50.1 µM | growth at 0.5 µM (COLO 205): 60% | growth at 0.005 µM (SF-268): 97% | growth at 0.005 µM (SN12C): 96% | growth at 0.5 µM (NCI-H460 [23]): 35% | GI50 (CCRF-CEM [24]; read-out: GI50): 0.253 µM | CC50 (CCRF-CEM [24]; [27]): > 50 µM | TGI (CCRF-CEM [24]; read-out: TGI): > 50 µM | GI50 (CCRF-CEM [24]; read-out: pGI50 (converted)): 0.251 µM | CC50 (CCRF-CEM [24]; [28]): > 50.1 µM | TGI (CCRF-CEM [24]; read-out: pTGI): > 50.1 µM | growth at 0.5 µM (U-251 [25]): 76% | growth at 0.5 µM (IGROV-1 [26]): 89% | growth at 50 µM (SK-MEL-2): -15%
